Assay results taken from ChEMBL document CHEMBL1649298, “Correlation between vancomycin MIC values and those of other agents against gram-positive bacteria among patients with bloodstream infections caused by methicillin-resistant Staphylococcus aureus” (2009).
≈ marks a conversion by molar mass, not a printed value.

Tests used:
Assay type in all cases: functional
Staphylococcus aureus [1] = experiment: microbe, parasite or virus in culture
Staphylococcus aureus [2] = experiment: Antibacterial activity against methicillin-resistant Staphylococcus aureus isolated form patient blood measured after 18 to 24 hrs on day 1 isolation by Etest
Procedure, shortened: (§1)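 MRSA bloodstream isolates came from 120 patients at a tertiary care hospital between January 2005 and May 2007. MICs were read by Etest. Each patient's isolates were grouped as day 1 (index) or post-day 1 (subsequent).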

Staphylococcus aureus [3] = experiment: Antibacterial activity against methicillin-resistant Staphylococcus aureus isolated form patient blood measured after 18 to 24 hrs on day 1 post isolation by Etest
Procedure, shortened: as §1

CCCCCCCCCC(=O)N[C@@H](Cc1c[nH]c2ccccc12)C(=O)N[C@H](CC(N)=O)C(=O)N[C@@H](CC(=O)O)C(=O)N[C@@H]1C(=O)NCC(=O)N[C@@H](CCCN)C(=O)N[C@@H](CC(=O)O)C(=O)N[C@H](C)C(=O)N[C@@H](CC(=O)O)C(=O)NCC(=O)N[C@H](CO)C(=O)N[C@@H]([C@H](C)CC(=O)O)C(=O)N[C@@H](CC(=O)c2ccccc2N)C(=O)O[C@@H]1C
MIC (Staphylococcus aureus [1]): 0.13 mg/L (≈ 0.0802 µM) | MIC50 (Staphylococcus aureus [1]): 0.38 mg/L (≈ 0.234 µM) | MIC90 (Staphylococcus aureus [1]): 0.75 mg/L (≈ 0.463 µM) | MIC (Staphylococcus aureus [2]): 0.13 mg/L (≈ 0.0802 µM) | MIC50 (Staphylococcus aureus [2]): 0.5 mg/L (≈ 0.309 µM) | MIC90 (Staphylococcus aureus [2]): 0.75 mg/L (≈ 0.463 µM) | MIC (Staphylococcus aureus [3]): 0.19 mg/L (≈ 0.117 µM) | MIC50 (Staphylococcus aureus [3]): 0.5 mg/L (≈ 0.309 µM) | MIC90 (Staphylococcus aureus [3]): 1 mg/L (≈ 0.617 µM)

CC(=O)NC[C@H]1CN(c2ccc(N3CCOCC3)c(F)c2)C(=O)O1 [LINEZOLID]
MIC (Staphylococcus aureus [1]): 0.75 mg/L (≈ 2.22 µM) | MIC50 (Staphylococcus aureus [1]): 0.75 mg/L (≈ 2.22 µM) | MIC90 (Staphylococcus aureus [1]): 1 mg/L (≈ 2.96 µM) | MIC (Staphylococcus aureus [2]): 0.38 mg/L (≈ 1.13 µM) | MIC50 (Staphylococcus aureus [2]): 0.75 mg/L (≈ 2.22 µM) | MIC90 (Staphylococcus aureus [2]): 1.5 mg/L (≈ 4.45 µM) | MIC (Staphylococcus aureus [3]): 0.38 mg/L (≈ 1.13 µM) | MIC50 (Staphylococcus aureus [3]): 1 mg/L (≈ 2.96 µM) | MIC90 (Staphylococcus aureus [3]): 1.5 mg/L (≈ 4.45 µM)

CN(C)c1cc(NC(=O)CNC(C)(C)C)c(O)c2c1C[C@H]1C[C@H]3[C@H](N(C)C)C(O)=C(C(N)=O)C(=O)[C@@]3(O)C(O)=C1C2=O [TIGECYCLINE]
MIC (Staphylococcus aureus [1]): 0.09 mg/L (≈ 0.154 µM) | MIC50 (Staphylococcus aureus [1]): 0.13 mg/L (≈ 0.222 µM) | MIC90 (Staphylococcus aureus [1]): 0.2 mg/L (≈ 0.341 µM) | MIC (Staphylococcus aureus [2]): 0.09 mg/L (≈ 0.154 µM) | MIC50 (Staphylococcus aureus [2]): 0.19 mg/L (≈ 0.324 µM) | MIC90 (Staphylococcus aureus [2]): 0.25 mg/L (≈ 0.427 µM) | MIC (Staphylococcus aureus [3]): 0.09 mg/L (≈ 0.154 µM) | MIC50 (Staphylococcus aureus [3]): 0.19 mg/L (≈ 0.324 µM) | MIC90 (Staphylococcus aureus [3]): 0.25 mg/L (≈ 0.427 µM)

CN[C@H](CC(C)C)C(=O)N[C@H]1C(=O)N[C@@H](CC(N)=O)C(=O)N[C@H]2C(=O)N[C@H]3C(=O)N[C@H](C(=O)N[C@H](C(=O)O)c4cc(O)cc(O)c4-c4cc3ccc4O)[C@H](O)c3ccc(c(Cl)c3)Oc3cc2cc(c3O[C@@H]2O[C@H](CO)[C@@H](O)[C@H](O)[C@H]2O[C@H]2C[C@](C)(N)[C@H](O)[C@H](C)O2)Oc2ccc(cc2Cl)[C@H]1O [VANCOMYCIN]
MIC50 (Staphylococcus aureus [2]): 1.5 mg/L (≈ 1.04 µM) | MIC90 (Staphylococcus aureus [2]): 1.5 mg/L (≈ 1.04 µM) | MIC50 (Staphylococcus aureus [3]): 1.5 mg/L (≈ 1.04 µM) | MIC90 (Staphylococcus aureus [3]): 2 mg/L (≈ 1.38 µM)
